According to PubChem BioAssay AID623954 (The Scripps Research Institute Molecular Screening Center, 2012):
Activity calls are given as the source filed them.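 The calls were made as follows: active = recombinant frequency cut at least fourfold versus the solvent-only control; inactive = reduction in recombinant frequency below fourfold.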

System: E. coli recBCD-deletion with H. pylori AddAB/RecA, Hfr recombination, colony count
Test: recombination inhibition in AddAB/RecA E. coli, late-stage follow-up, counter-screen for AddAB inhibitor project, colony formation, p(addAB), p(recA), 100 µM (AID 623954)
Conditions: at 100 µM; active compounds read high
Procedure, shortened: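 System: E. coli ΔrecBCD recipient carrying H. pylori addAB, recA plasmids / Probe or stimulus: HfrH E. coli donor mixed 1:10 with recipient / Technique: differential plating counting His+ StrR recombinant colonies / Evaluation: viability-adjusted fold reduction of recombinant frequency versus DMSO / Benchmarks: DMSO-treated culture / Repeats: duplicate experiments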

Compound | fold reduction of recombinant frequency
N#Cc1c(NC(=O)c2ccc([N+](=O)[O-])o2)sc2c1CCC2 | 20
CNC(=O)c1c(NC(=O)c2nc(SCc3ccccc3)ncc2Cl)sc2c1CCCC2 | 2 (inactive)
CCn1cc(C(=O)O)c(=O)c2cc(F)c(N3CCN(C(=S)Nc4cccc(C(F)(F)F)c4)CC3)cc21 | 8
